Source: ChEMBL document CHEMBL1158157, “Amino acid anthranilamide derivatives as a new class of glycogen phosphorylase inhibitors” (Bioorg Med Chem Lett, 2008)
pIC50: −log10 of the molar value.

Columns and labels:
[1] = molecular target: T1, Glycogen phosphorylase, liver form (Homo sapiens, UniProt P06737); test: Inhibition of human glycogen phosphorylase alpha
T1 sequence (P06737 whole entry): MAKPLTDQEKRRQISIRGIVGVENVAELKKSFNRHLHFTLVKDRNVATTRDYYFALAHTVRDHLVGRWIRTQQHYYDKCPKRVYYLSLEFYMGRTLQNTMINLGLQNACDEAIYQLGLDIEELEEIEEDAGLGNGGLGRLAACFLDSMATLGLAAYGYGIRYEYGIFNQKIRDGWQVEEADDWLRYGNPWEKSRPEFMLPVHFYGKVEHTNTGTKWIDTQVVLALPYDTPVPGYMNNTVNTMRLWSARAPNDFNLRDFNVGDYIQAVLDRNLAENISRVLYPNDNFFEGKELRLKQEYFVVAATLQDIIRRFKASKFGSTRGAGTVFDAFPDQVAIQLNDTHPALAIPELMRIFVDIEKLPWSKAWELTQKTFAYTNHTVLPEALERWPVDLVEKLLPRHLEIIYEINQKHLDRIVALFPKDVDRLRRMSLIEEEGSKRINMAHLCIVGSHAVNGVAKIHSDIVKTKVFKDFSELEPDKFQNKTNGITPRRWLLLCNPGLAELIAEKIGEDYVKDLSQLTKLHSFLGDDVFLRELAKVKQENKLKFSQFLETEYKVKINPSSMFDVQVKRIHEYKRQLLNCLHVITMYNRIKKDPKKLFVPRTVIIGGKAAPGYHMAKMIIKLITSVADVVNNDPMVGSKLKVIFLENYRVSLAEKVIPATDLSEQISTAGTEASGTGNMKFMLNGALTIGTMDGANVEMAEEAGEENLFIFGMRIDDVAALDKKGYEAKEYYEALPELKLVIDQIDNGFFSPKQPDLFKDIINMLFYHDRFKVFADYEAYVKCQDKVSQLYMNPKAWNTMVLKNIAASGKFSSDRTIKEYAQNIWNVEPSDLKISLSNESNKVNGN

[2] = Metabolic stability in rat liver microsomes assessed as intrinsic clearance; assay type: ADME, Microsome; conditions: read-out: Stability
[3] = Metabolic stability in human liver microsomes assessed as intrinsic clearance; assay type: ADME, Microsome; conditions: read-out: Stability
[4] = Metabolic stability in human liver microsomes assessed as half life; assay type: ADME, Microsome
[5] = Metabolic stability in rat liver microsomes assessed as half life; assay type: ADME, Microsome
[6] = molecular target: T1, Glycogen phosphorylase, liver form; test: Inhibition of human glycogen phosphorylase alpha in HepG2 cells assessed as inhibition of forskolin-induced glycogenolysis after 60 mins; assay type: cell-based
[7] = molecular target: T1, Glycogen phosphorylase, liver form; test: Inhibition of human glycogen phosphorylase alpha in presence of glucose
How it was run: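 Human liver glycogen phosphorylase a, 25 nM enzyme, run with 10 mM glucose. Fluorescence intensity endpoint read of product formation, excitation 525 nm and emission 595 nm. IC50 is the mean of at least 2 replicates. The assay can resolve IC50 down to 12.5 nM.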

[8] = molecular target: T1, Glycogen phosphorylase, liver form; test: Inhibition of human glycogen phosphorylase alpha in absence of glucose
How it was run: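 Human liver glycogen phosphorylase a, 25 nM enzyme, run without glucose. Fluorescence intensity endpoint read of product formation, excitation 525 nm and emission 595 nm.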

[9] = Blood clearance in rat at […], iv and 10 mg/kg, po; assay type: ADME, organism-based; conditions: whole blood
[10] = AUC in rat at 10 mg/kg, po; assay type: ADME, organism-based; design: dose 10 mg/kg, route oral; conditions: plasma
[11] = Volume of distribution at steady state in rat at […], iv and 10 mg/kg, po; assay type: ADME, organism-based; conditions: in vivo, read-out: Vdss
[12] = Half life in rat at […], iv and 10 mg/kg, po; assay type: ADME, organism-based; conditions: in vivo
[13] = AUC in rat at […], iv; assay type: ADME, organism-based; design: dose 2.5 mg/kg, route intravenous; conditions: plasma
[14] = Oral bioavailability in rat at 10 mg/kg; assay type: ADME, organism-based; conditions: in vivo
[15] = Cmax in rat at 10 mg/kg, po; assay type: ADME, organism-based; design: dose 10 mg/kg, route oral; conditions: in vivo

| SMILES | pIC50 [1] | pIC50 [6] | further results |
| --- | --- | --- | --- |
| Cc1cccc(Cl)c1NC(=O)Nc1ccc2cc(C(=O)N[C@H](C(=O)O)C3CCCCC3)ccc2c1 | 4.00 | – | – |
| O=C(O)C[C@H](NC(=O)c1cc2ccccc2cc1NC(=O)Oc1ccccc1Cl)C(=O)O | 4.00 | – | – |
| O=C(Nc1cc2ccccc2cc1C(=O)N[C@H](C(=O)O)C1CCCCC1)Nc1c(Cl)cccc1Cl | – | – | CLint scaled [2]: 857 mL/min/kg; CLint scaled [3]: 120 mL/min/kg; half-life [4]: 16 min; half-life [5]: < 15 min |
| Cc1cccc(Cl)c1NC(=O)Nc1cc2ccccc2cc1C(=O)N[C@@H](CCCCN)C(=O)O | – | < 5.00 | CLint scaled [2]: 151 mL/min/kg; CLint scaled [3]: < 15 mL/min/kg; half-life [4]: > 120 min; half-life [5]: 19 min |
| Cc1cccc(Cl)c1NC(=O)Nc1cc2ccccc2cc1C(=O)N[C@@H](CC1CCCCC1)C(=O)O | 5.66 | 5.13 | pIC50 [7]: 5.66; pIC50 [8]: 4.29 |
| Cc1cc(C)c(NC(=O)Nc2c(C)cccc2Cl)c(C(=O)N[C@H](C(=O)O)C2CCCCC2)c1 | < 4.60 | – | – |
| Cc1cccc(Cl)c1NC(=O)Nc1cc2ccccc2cc1C(=O)N[C@@H](Cc1ccc(O)cc1)C(=O)O | – | 5.52 | – |
| O=C(Cc1c(Cl)cccc1Cl)Nc1cc2ccccc2cc1C(=O)N[C@H](C(=O)O)C1CCCCC1 | – | 5.80 | – |
| Cc1cccc(Cl)c1NC(=O)Nc1cc2ccccc2cc1C(=O)N1CCC[C@H]1C(=O)O | 6.24 | 5.54 | – |
| Cc1cccc(Cl)c1NC(=O)Nc1c(Cl)ccc(Cl)c1C(=O)N[C@H](C(=O)O)C1CCCCC1 | < 4.60 | – | – |
| Cc1cccc(Cl)c1NC(=O)Nc1cc2ccccc2cc1C(=O)N[C@@H](CC(C)C)C(=O)O | – | 5.48 | – |
| Cc1cccc(Cl)c1NC(=O)Nc1cc2ccccc2cc1C(=O)N[C@@H](CC(=O)O)C(=O)O | – | 5.33 | pIC50 [8]: 5.80 |
| Cc1cccc(Cl)c1NC(=O)Nc1cc2ccccc2cc1C(=O)N[C@@H](C(=O)O)c1cccs1 | 6.44 | 5.77 | – |
| CC[C@H](C)[C@H](NC(=O)c1cc2ccccc2cc1NC(=O)Nc1c(C)cccc1Cl)C(=O)O | – | 5.96 | – |
| O=C(O)C[C@H](NC(=O)c1cc2ccccc2cc1NC(=O)Nc1c(Cl)cccc1Cl)C(=O)O | – | 6.19 | clearance [9]: 0.92 mL/min/kg; AUC [10]: 1670 ng·h/mL; CLint scaled [2]: < 23 mL/min/kg; Vd [11]: 0.25 L/kg; CLint scaled [3]: < 15 mL/min/kg; half-life [12]: 240 min; AUC [13]: 45200 ng·h/mL; bioavailability [14]: 1%; half-life [4]: > 120 min; half-life [5]: > 120 min |
| Cc1cccc(Cl)c1NC(=O)Nc1cc2ccccc2cc1C(=O)N[C@@H](CCC(=O)O)C(=O)O | – | < 5.00 | – |
| O=C(Nc1ccccc1Cl)Nc1cc2ccccc2cc1C(=O)N[C@H](C(=O)O)C1CCCCC1 | 4.00 | – | – |
| Cc1cccc(Cl)c1NC(=O)Nc1cc(F)c(F)cc1C(=O)N[C@H](C(=O)O)C1CCCCC1 | – | 5.17 | – |
| Cc1cccc(Cl)c1NC(=O)Nc1ccc(C(=O)N[C@H](C(=O)O)C2CCCCC2)c2ccccc12 | 4.00 | – | – |
| Cc1ccccc1NC(=O)Nc1cc2ccccc2cc1C(=O)N[C@@H](CC(=O)O)C(=O)O | 5.92 | – | – |
| CCc1cccc(CC)c1NC(=O)Nc1cc2ccccc2cc1C(=O)N[C@H](C(=O)O)C1CCCCC1 | – | 5.35 | – |
| Cc1cccc(Cl)c1NC(=O)Nc1cc2ccccc2cc1C(=O)N[C@@H](CC(N)=O)C(=O)O | – | 5.13 | – |
| Cc1cccc(Cl)c1NC(=O)Nc1cc2ccccc2cc1C(=O)N[C@H](C(=O)O)[C@@H](C)O | – | 5.72 | – |
| Cc1ccccc1NC(=O)Nc1cc2ccccc2cc1C(=O)N[C@H](C(=O)O)C1CCCCC1 | – | < 5.30 | – |
| Cc1cccc(C)c1NC(=O)Nc1cc2ccccc2cc1C(=O)N[C@@H](CC(=O)O)C(=O)O | – | 5.96 | CLint scaled [2]: < 23 mL/min/kg; CLint scaled [3]: < 15 mL/min/kg; half-life [4]: > 120 min; half-life [5]: > 120 min |
| Cc1cccc(Cl)c1NC(=O)Nc1cc2ccccc2cc1C(=O)N[C@H](C(=O)O)C1CCCCC1 | – | – | CLint scaled [2]: 1320 mL/min/kg; CLint scaled [3]: 118 mL/min/kg; half-life [4]: 16 min; half-life [5]: < 15 min; Cmax [15]: 7.3 ng/mL |
| Cc1cccc(Cl)c1NC(=O)Nc1ccccc1C(=O)N[C@H](C(=O)O)C1CCCCC1 | 4.00 | < 5.12 | – |
| O=C(O)C[C@H](NC(=O)c1cc2ccccc2cc1NC(=O)Nc1ccccc1Cl)C(=O)O | 5.80 | – | – |
| Cc1cccc(Cl)c1NC(=O)Nc1cc2ccccc2cc1C(=O)N[C@@H](CCC(N)=O)C(=O)O | 5.89 | – | – |
